In ChEMBL document CHEMBL1129609, “Synthesis and antiviral activity evaluation of some new aminoadamantane derivatives. 2” (1996):
Converted amounts (≈) assume the structure as drawn.

Columns and labels:
[1] = test system: Human alphaherpesvirus 2; test: Antiviral activity against HSV-2 virus infected HEF cell lines.; format: functional
Summary of the method: (§1)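 Human embryonic fibroblasts, from embryonic lung or embryonic skin-muscle, infected with the virus. Endpoint is the minimum inhibitory concentration that reduces virus-induced cytopathicity by 50%. Values are averages of at least two separate experiments.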

[2] = test system: Human betaherpesvirus 5; test: Antiviral activity against HCMV virus infected HEL cell lines.; format: functional
Summary of the method: (§2)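 Vero (African green monkey kidney), HeLa (human epithelial) or HEL (human embryonic lung) cell monolayers infected with the virus. Readout is the minimum inhibitory concentration that reduces virus-induced cytopathicity by 50%. Values are averages of at least two separate experiments.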

[3] = Antiviral activity against influenza A,H2N2 virus infected MDCK cell lines.; format: functional
[4] = test system: HEF; test: Effects on cell morphology of HEF cell lines.; format: functional; conditions: Homo sapiens
Summary of the method: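 Human embryonic skin-muscle fibroblasts were examined under the microscope for changes in normal cell morphology. The value is the minimum concentration causing a microscopically detectable alteration, averaged from at least two separate experiments.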

[5] = test system: MDCK; test: Antiviral activity tested against influenza A,H1N1 virus infected MDCK cell lines.; format: functional; conditions: Canis lupus familiaris
[6] = test system: HeLa; test: Effects on cell morphology of HeLa cell lines.; format: functional; conditions: Homo sapiens
Summary of the method: (§3)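 HeLa (human epithelial) or Vero (African green monkey kidney) cells were examined under the microscope for changes in normal morphology. The value is the minimum concentration causing a detectable alteration, averaged from at least two separate experiments.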

[7] = test system: Human respirovirus 3; test: Antiviral activity against parainfluenza 3 virus infected Vero cell lines.; format: functional; summary of the method: as §2
[8] = test system: Human alphaherpesvirus 1; test: Antiviral activity against TK-HSV-1 virus infected HEF cell lines.; format: functional; summary of the method: as §1
[9] = test system: MDCK; test: Antiviral activity of compound was tested against morphology virus infec+ted MDCK cell lines.; format: functional; conditions: Canis lupus familiaris
[10] = test system: Coxsackievirus B4; test: Antiviral activity against Coxsackie B4 virus infected HeLa cell lines.; format: functional; conditions: Enterovirus B; summary of the method: as §2
[11] = test system: Enterovirus C; test: Antiviral activity against polio 1 virus infected HeLa cell lines.; format: functional; summary of the method: as §2
[12] = test system: Coxsackievirus B4; test: Antiviral activity against Coxsackie B4 virus infected vero cell lines.; format: functional; conditions: Enterovirus B; summary of the method: as §2
[13] = test system: Vesicular stomatitis virus; test: Antiviral activity against vesicular stomatitis virus infected HeLa cell lines.; format: functional; summary of the method: as §2
[14] = test system: Human immunodeficiency virus 1; test: Antiviral activity against HIV-1 virus infected CEM cell lines.; format: functional, CCRF-CEM
[15] = Antiviral activity against influenza A,H3N2 virus infected MDCK cell lines.; format: functional
[16] = test system: Vero; test: Effects on cell morphology of Vero cell lines.; format: functional; conditions: Chlorocebus sabaeus; summary of the method: as §3
[17] = test system: Influenza B virus; test: Antiviral activity against influenza B virus infected MDCK cell lines.; format: functional
[18] = test system: Vaccinia virus; test: Antiviral activity against vaccinia virus infected HEF cell lines.; format: functional; conditions: Orthopoxvirus vaccinia; summary of the method: as §1
[19] = test system: HEL; test: Inhibition of HEL cell proliferation.; format: functional; conditions: Homo sapiens
Summary of the method: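 Human embryonic lung fibroblasts were used for the proliferation assay. The value is the concentration that reduces cell proliferation by 50%, averaged from at least two separate experiments.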

[20] = test system: Sindbis virus; test: Antiviral activity against sindbis virus infected Vero cell lines.; format: functional; summary of the method: as §2
[21] = test system: Human alphaherpesvirus 1; test: Antiviral activity against HSV-1 virus infected HEF cell lines.; format: functional; summary of the method: as §1
[22] = test system: Vesicular stomatitis virus; test: Antiviral activity against vesicular stomatitis virus infected HEF cell lines.; format: functional; summary of the method: as §1
[23] = test system: CCRF-CEM; test: Cytotoxicity against CEM cell lines.; format: functional; conditions: Homo sapiens
[24] = test system: Human immunodeficiency virus 2; test: Antiviral activity against HIV-2 virus infected CEM cell lines.; format: functional, CCRF-CEM
[25] = test system: Human alphaherpesvirus 3; test: Antiviral activity against TK-VZV virus infected HEL cell lines.; format: functional; summary of the method: as §2
[26] = test system: Human alphaherpesvirus 3; test: Antiviral activity against TK+VZV virus infected HEL cell lines.; format: functional; summary of the method: as §2
[27] = test system: Semliki Forest virus; test: Antiviral activity against Semliki forest virus infected Vero cell lines.; format: functional; summary of the method: as §2
[28] = test system: Mammalian orthoreovirus 1; test: Antiviral activity against Reo 1 virus infected vero cell lines.; format: functional; summary of the method: as §2
[29] = test system: MDCK; test: Antiviral activity of compound was tested against morphology virus infected MDCK cell lines.; format: functional; conditions: Canis lupus familiaris

With CNC1(C23CC4CC(CC(C4)C2)C3)CCCC1 the MIC50 [1] was greater than 10 µg/mL, the MIC50 [2] was greater than 20 µg/mL and the MIC50 [3] was 9 µg/mL (≈ 38.6 µM). It also gave an MIC50 [4] of 40 µg/mL (≈ 171 µM), an MIC50 [5] of 59 µg/mL (≈ 253 µM) and an MIC50 [6] greater than 100 µg/mL. The MIC50 [7] was greater than 100 µg/mL, the MIC50 [8] was greater than 10 µg/mL and the MIC50 [9] was greater than 250 µg/mL. For the same compound, the MIC50 [10] was greater than 40 µg/mL, the MIC50 [11] was greater than 40 µg/mL and the MIC50 [12] was greater than 100 µg/mL. It also gave an MIC50 [13] greater than 40 µg/mL, an MIC50 [14] greater than 8 µg/mL and an MIC50 [15] greater than 60 µg/mL. It also gave an MIC50 [16] greater than 400 µg/mL, an MIC50 [17] greater than 80 µg/mL and an MIC50 [18] greater than 10 µg/mL. For the same compound, the MIC50 [19] was greater than 50 µg/mL, the MIC50 [20] was greater than 100 µg/mL and the MIC50 [21] was greater than 10 µg/mL. For the same compound, the MIC50 [22] was greater than 10 µg/mL, the MIC50 [23] was 49 µg/mL (≈ 210 µM) and the MIC50 [24] was greater than 8 µg/mL. The MIC50 [25] was greater than 20 µg/mL, the MIC50 [26] was greater than 20 µg/mL and the MIC50 [27] was greater than 100 µg/mL. For the same compound, the MIC50 [28] was greater than 100 µg/mL.
Compound C1CNC(C23CC4CC(CC(C4)C2)C3)C1 (stereo unspecified) has an MIC50 [1] greater than 40 µg/mL, an MIC50 [2] greater than 50 µg/mL and an MIC50 [3] of 0.6 µg/mL (≈ 2.92 µM). The MIC50 [4] was 100 µg/mL (≈ 487 µM), the MIC50 [5] was 15.8 µg/mL (≈ 76.9 µM) and the MIC50 [6] was greater than 200 µg/mL. For the same compound, the MIC50 [7] was greater than 200 µg/mL, the MIC50 [8] was greater than 40 µg/mL and the MIC50 [29] was 250 µg/mL (≈ 1220 µM). It also gave an MIC50 [10] greater than 100 µg/mL, an MIC50 [11] greater than 100 µg/mL and an MIC50 [12] greater than 200 µg/mL. For the same compound, the MIC50 [13] was greater than 100 µg/mL, the MIC50 [14] was greater than 40 µg/mL and the MIC50 [15] was 12.4 µg/mL (≈ 60.4 µM). It also gave an MIC50 [16] of 400 µg/mL (≈ 1950 µM), an MIC50 [17] of 12 µg/mL (≈ 58.4 µM) and an MIC50 [18] greater than 40 µg/mL. It also gave an MIC50 [19] greater than 50 µg/mL, an MIC50 [20] greater than 200 µg/mL and an MIC50 [21] greater than 40 µg/mL. For the same compound, the MIC50 [22] was greater than 40 µg/mL, the MIC50 [23] was 56 µg/mL (≈ 273 µM) and the MIC50 [24] was greater than 40 µg/mL. The MIC50 [25] was greater than 50 µg/mL, the MIC50 [26] was greater than 50 µg/mL and the MIC50 [27] was greater than 200 µg/mL. The MIC50 [28] was greater than 200 µg/mL.
